Test results reported in ChEMBL document CHEMBL1123312, “In the search for new anticancer drugs. 17. Linear and cyclic polyether analogues of N,N:N',N':N'',N''-tri-1,2-ethanediylphosphoric triamide and N,N:N',N':N'',N''-tri-1,2-ethanediylphosphorothioic triamide” (J Med Chem, 1986).
Values joined by “and” are separate entries in the source; they are usually repeats but may differ in a detail not shown here. Equal values may be shown once.

Key:
Mus musculus [1] = assay: Percentage increase in life span when the compound was administered intraperitoneally at dose of 20 mg/Kg in P388 leukemia in CDF1 mice was determined; type: functional; conditions: P388, ip
In short: (§1)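 CD2F1 male mice, 19–22 g, in groups of six, inoculated ip with 10⁶ P388 cells on day 0. Dosed ip once daily for 9 days from day 1, in saline, or for linear polyethers in aqueous 2% Tween 80. Deaths and survivors were recorded to 30 days, some to 60. T/C is mean survival, treated vs tumour-bearing control. %ILS = [(T−C)/C]×100. Average day-5 weight change was taken as toxicity.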

Mus musculus [2] = assay: Percentage increase in life span when the compound was administered intraperitoneally at dose of 60 mg/Kg in P388 leukemia in CDF1 mice was determined; type: functional; conditions: P388, ip; in short: as §1
Mus musculus [3] = assay: Anticancer activity against P388 leukemia in CD2F1 male mice expressed as Average % weight change on day 5 as a measure of toxicity was reported at a dose of 60 mg/kg/day.; type: functional; in short: as §1
Mus musculus [4] = assay: Compound was evaluated for the anticancer activity against P388 leukemia in CD2F1 male mice at a dose of 60 mg/kg/after 30 days; 0/6; type: functional; in short: as §1
Mus musculus [5] = assay: Anticancer activity against P388 leukemia in CD2F1 male mice by 60 mg/kg/day.; type: functional; in short: as §1
Mus musculus [6] = assay: Anticancer activity against P388 leukemia in CD2F1 male mice expressed as Average % weight change on day 5 as a measure of toxicity was reported at a dose of 20 mg/kg/day.; type: functional; in short: as §1
Mus musculus [7] = assay: Compound was evaluated for the anticancer activity against P388 leukemia in CD2F1 male mice at a dose of 20 mg/kg/after 30 days; 0/6; type: functional
[8] = partition coefficient with the use of 1-octanol / water solvent system; type: physicochemical
In short: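 4 mL of 10 mM aqueous compound was stirred vigorously with 2 mL 1-octanol for 5 min at 25 °C. The aqueous layer was analysed by ³¹P NMR, and signal intensity (peak height × width at half-height) gave concentrations in each phase. P = [octanol]/[water].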

Mus musculus [9] = assay: Percentage increase in life span when the compound was administered intraperitoneally at dose of 90 mg/Kg in P388 leukemia in CDF1 mice was determined; type: functional; conditions: P388, ip; in short: as §1
Mus musculus [10] = assay: Anticancer activity against P388 leukemia in CD2F1 male mice expressed as Average % weight change on day 5 as a measure of toxicity was reported at a dose of 30 mg/kg/day.; type: functional; in short: as §1
Mus musculus [11] = assay: Compound was evaluated for the anticancer activity against P388 leukemia in CD2F1 male mice at a dose of 40 mg/kg/after 30 days; 0/6; type: functional
Mus musculus [12] = assay: Compound was evaluated for the anticancer activity against P388 leukemia in CD2F1 male mice at a dose of 10 mg/kg/after 30 days; 0/6; type: functional; in short: as §1
Mus musculus [13] = assay: Anticancer activity against P388 leukemia in CD2F1 male mice by 20 mg/kg/day.; type: functional; in short: as §1
Mus musculus [14] = assay: Compound was evaluated for the anticancer activity against P388 leukemia in CD2F1 male mice at a dose of 90 mg/kg/day.; type: functional; in short: as §1
Mus musculus [15] = assay: Percentage increase in life span when the compound was administered intraperitoneally at dose of 10 mg/Kg in P388 leukemia in CDF1 mice was determined; type: functional; conditions: P388, ip; in short: as §1
Mus musculus [16] = assay: Compound was evaluated for the anticancer activity against P388 leukemia in CD2F1 male mice at a dose of 30 mg/kg/after 30 days; 0/6; type: functional; in short: as §1
Mus musculus [17] = assay: Compound was evaluated for the anticancer activity against P388 leukemia in CD2F1 male mice at a dose of 30 mg/kg/day.; type: functional; in short: as §1
Mus musculus [18] = assay: Compound was evaluated for the anticancer activity against P388 leukemia in CD2F1 male mice at a dose of 6 mg/kg/after 30 days; 0/6
Mus musculus [19] = assay: Anticancer activity against P388 leukemia in CD2F1 male mice expressed as Average % weight change on day 5 as a measure of toxicity was reported at a dose of 40 mg/kg/day.; type: functional; in short: as §1
Mus musculus [20] = assay: Anticancer activity against P388 leukemia in CD2F1 male mice expressed as Average % weight change on day 5 as a measure of toxicity was reported at a dose of 90 mg/kg/day.; type: functional; in short: as §1
Mus musculus [21] = assay: Percentage increase in life span when the compound was administered intraperitoneally at dose of 125 mg/Kg in P388 leukemia in CDF1 mice was determined; type: functional; conditions: P388, ip; in short: as §1
Mus musculus [22] = assay: Percentage increase in life span when the compound was administered intraperitoneally at dose of 40 mg/Kg in P388 leukemia in CDF1 mice was determined; type: functional; conditions: P388, ip; in short: as §1
Mus musculus [23] = assay: Compound was evaluated for the anticancer activity against P388 leukemia in CD2F1 male mice at a dose of 90 mg/kg/after 30 days; 6/6; type: functional; in short: as §1
Mus musculus [24] = assay: Compound was evaluated for the anticancer activity against P388 leukemia in CD2F1 male mice at a dose of 40 mg/kg/day.; type: functional; conditions: at 40 mg/kg/day
Mus musculus [25] = assay: Compound was evaluated for the anticancer activity against P388 leukemia in CD2F1 male mice at a dose of 60 mg/kg/after 30 days; 3/6; type: functional; in short: as §1
Mus musculus [26] = assay: Percentage increase in life span when the compound was administered intraperitoneally at dose of 5 mg/Kg in P388 leukemia in CDF1 mice was determined; type: functional; conditions: P388, ip; in short: as §1
Mus musculus [27] = assay: Compound was evaluated for the anticancer activity against P388 leukemia in CD2F1 male mice at a dose of 10 mg/kg/day.; type: functional; in short: as §1
Mus musculus [28] = assay: Anticancer activity against P388 leukemia in CD2F1 male mice expressed as Average % weight change on day 5 as a measure of toxicity was reported at a dose of 125 mg/kg/day.; type: functional; in short: as §1
Mus musculus [29] = assay: Anticancer activity against P388 leukemia in CD2F1 male mice expressed as Average % weight change on day 5 as a measure of toxicity was reported at a dose of 5 mg/kg/day.; type: functional; in short: as §1
Mus musculus [30] = assay: Compound was evaluated for the anticancer activity against P388 leukemia in CD2F1 male mice at a dose of 90 mg/kg/after 60 days; 5/6; type: functional; in short: as §1
Mus musculus [31] = assay: Percentage increase in life span when the compound was administered intraperitoneally at dose of 30 mg/Kg in P388 leukemia in CDF1 mice was determined; type: functional; conditions: P388, ip; in short: as §1
Mus musculus [32] = assay: Compound was evaluated for the anticancer activity against P388 leukemia in CD2F1 male mice at a dose of 60 mg/kg/after 60 days; 1/6; type: functional; in short: as §1
Mus musculus [33] = assay: Anticancer activity against P388 leukemia in CD2F1 male mice expressed as Average % weight change on day 5 as a measure of toxicity was reported at a dose of 10 mg/kg/day.; type: functional; in short: as §1
Mus musculus [34] = assay: Compound was evaluated for the anticancer activity against P388 leukemia in CD2F1 male mice at a dose of 125 mg/kg/after 30 days; 0/6; type: functional; in short: as §1
Mus musculus [35] = assay: Compound was evaluated for the anticancer activity against P388 leukemia in CD2F1 male mice at a dose of 200 mg/kg/day.; type: functional
In short: (§2)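 Positive-control arm of the NCI P388 protocol in CD2F1 male mice, groups of six, inoculated ip with 10⁶ cells on day 0. A single 200 mg/kg per day dose was given on day 1. Survival was followed to 30 days, with T/C and %ILS from mean survival times and day-5 average weight change as toxicity.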

Mus musculus [36] = assay: Percentage increase in life span when the compound was administered intraperitoneally at dose of 200 mg/Kg in P388 leukemia in CDF1 mice was determined; type: functional; conditions: P388, ip; in short: as §2
Mus musculus [37] = assay: Anticancer activity against P388 leukemia in CD2F1 male mice expressed as Average % weight change on day 5 as a measure of toxicity was reported at a dose of 200 mg/kg/day.; type: functional; in short: as §2
Mus musculus [38] = assay: Anticancer activity against P388 leukemia in CD2F1 male mice. Number of survivors vs number of treated animals after 30 days were reported at a dose of 200 mg/kg/day; 0/6; type: functional; in short: as §2
Mus musculus [39] = assay: Percentage increase in life span when the compound was administered intraperitoneally at dose of 6 mg/Kg in P388 leukemia in CDF1 mice was determined; type: functional; conditions: P388, ip; in short: as §1
Mus musculus [40] = assay: Compound was evaluated for the anticancer activity against P388 leukemia in CD2F1 male mice at a dose of 6 mg/kg/day.; type: functional; conditions: at 6 mg/kg/day
Mus musculus [41] = assay: Anticancer activity against P388 leukemia in CD2F1 male mice expressed as Average % weight change on day 5 as a measure of toxicity was reported at a dose of 6 mg/kg/day.; type: functional; in short: as §1
Mus musculus [42] = assay: Compound was evaluated for the anticancer activity against P388 leukemia in CD2F1 male mice at a dose of 5 mg/kg/after 30 days; 1/6; type: functional
Mus musculus [43] = assay: Compound was evaluated for the anticancer activity against P388 leukemia in CD2F1 male mice at a dose of 60 mg/kg/after 60 days; 0/6; type: functional; in short: as §1

S=P(N1CCOCCOCCOCCOCC1)(N1CC1)N1CC1
ILS at 20 mg/kg (Mus musculus [1]): 24% | ILS at 60 mg/kg (Mus musculus [2]): 80% | Weight change (Mus musculus [3]): -6.4% | Survivors (Mus musculus [4]): 0 | T/C (Mus musculus [5]): 180% and 80% | Weight change (Mus musculus [6]): 7.9% | Survivors (Mus musculus [7]): 0 | Partition coefficient [8]: 2.6

C1COCCOCCOCCOCCN1
ILS at 20 mg/kg (Mus musculus [1]): 2% | ILS at 60 mg/kg (Mus musculus [2]): 0% | Weight change (Mus musculus [3]): 7.9% | Survivors (Mus musculus [4]): 0 | Weight change (Mus musculus [6]): 8.3% | Survivors (Mus musculus [7]): 0

O=P(N1CCOCCOCCOCCOCC1)(N1CC1)N1CC1
ILS at 90 mg/kg (Mus musculus [9]): 287% | Weight change (Mus musculus [10]): 0% | Survivors (Mus musculus [11]): 0 | ILS at 20 mg/kg (Mus musculus [1]): 99% | Survivors (Mus musculus [12]): 0 | T/C (Mus musculus [13]): 199% and 99% | T/C (Mus musculus [14]): 387% and 287% | ILS at 60 mg/kg (Mus musculus [2]): 229% | Weight change (Mus musculus [3]): -4.4% | ILS at 10 mg/kg (Mus musculus [15]): 66% | Survivors (Mus musculus [16]): 0 | T/C (Mus musculus [17]): 222% and 122% | Survivors (Mus musculus [18]): 0 | Weight change (Mus musculus [19]): -6.8% | Weight change (Mus musculus [20]): -1.8% | T/C (Mus musculus [5]): 329% and 229% | ILS at 125 mg/kg (Mus musculus [21]): -13% | ILS at 40 mg/kg (Mus musculus [22]): 137% | Survivors (Mus musculus [23]): 6 | T/C (Mus musculus [24]): 237% and 137% | Survivors (Mus musculus [25]): 3 | ILS at 5 mg/kg (Mus musculus [26]): 41% | T/C (Mus musculus [27]): 166% and 66% | Weight change (Mus musculus [6]): -2% | Survivors (Mus musculus [7]): 0 | Weight change (Mus musculus [28]): -9% | Weight change (Mus musculus [29]): 3.3% | Survivors (Mus musculus [30]): 5 | ILS at 30 mg/kg (Mus musculus [31]): 122% | Partition coefficient [8]: 1.32 | Survivors (Mus musculus [32]): 1 | Weight change (Mus musculus [33]): 6.2% | Survivors (Mus musculus [34]): 0

O=c1[nH]cc(F)c(=O)[nH]1 [FLUOROURACIL]
T/C (Mus musculus [35]): 179% and 79% | ILS at 200 mg/kg (Mus musculus [36]): 79% | Weight change (Mus musculus [37]): -4% | Survivors (Mus musculus [38]): 0

O=P(N1CC1)(N1CC1)N1CC1 [TEPA]
ILS at 6 mg/kg (Mus musculus [39]): 136% | T/C (Mus musculus [40]): 236% and 136% | Weight change (Mus musculus [41]): -4% | Survivors (Mus musculus [42]): 1 | Survivors (Mus musculus [43]): 0

S=P(N1CC1)(N1CC1)N1CC1 [THIOTEPA]
ILS at 6 mg/kg (Mus musculus [39]): 141% | T/C (Mus musculus [40]): 241% and 141% | Survivors (Mus musculus [18]): 0 | Partition coefficient [8]: 2.54
